Reference: ChEMBL document CHEMBL3272265, “Interferon inducing activities of derivatives of 1,3-dimethyl-4-(3-dimethylaminopropylamino)-1H-pyrazolo(3,4-b)quinoline and related compounds” (J Med Chem, 1976)
Active and inactive are the calls of the source. The rule behind the calls is not given here.

Key:
[1] = tested on: Mus musculus; assay: Induction of interferon level in CD-1 mouse serum at 50 mg/kg, ip after 18 to 20 hrs by vesicular stomatitis virus plaque reduction assay; type: functional, organism-based; set-up: dose 50 mg/kg
How it was run: (§1)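 Dosing was oral or ip in 15-g female CD-1 mice, at least three per dose level, with compound in sterile distilled water as a solution or suspension. Pooled sera were collected 18–20 hr after dosing. Interferon units/ml were quantified by a plaque reduction assay on mouse L cells with vesicular stomatitis virus challenge, run against an NIAID reference mouse interferon standard.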

[2] = tested on: Mus musculus; assay: Induction of interferon level in CD-1 mouse serum at 200 mg/kg, po after 18 to 20 hrs by vesicular stomatitis virus plaque reduction assay; type: functional, organism-based; set-up: dose 200 mg/kg; how it was run: as §1
[3] = tested on: Mus musculus; assay: Toxicity in CD-1 mouse at 300 mg/kg, ip; type: organism-based; set-up: dose 300 mg/kg, route intraperitoneal; conditions: in vivo
[4] = tested on: Mus musculus; assay: Induction of interferon level in CD-1 mouse serum at 100 mg/kg, ip after 18 to 20 hrs by vesicular stomatitis virus plaque reduction assay; type: functional, organism-based; set-up: dose 100 mg/kg; how it was run: as §1
[5] = tested on: Mus musculus; assay: Induction of interferon level in CD-1 mouse serum at 400 mg/kg, po after 18 to 20 hrs by vesicular stomatitis virus plaque reduction assay; type: functional, organism-based; set-up: dose 400 mg/kg; how it was run: as §1
[6] = tested on: Mus musculus; assay: Induction of interferon level >= 32 units/mL in po dosed CD-1 mouse serum after 18 to 20 hrs by vesicular stomatitis virus plaque reduction assay; type: functional; conditions: CD-1, Serum, read-out: MED
How it was run: (§2)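 Female CD-1 mice (15 g; at least three per dose) received compound dissolved or suspended in sterile distilled water, orally or ip. They were bled 18–20 hr later and sera pooled. Interferon was titrated by plaque reduction in mouse L cells challenged with vesicular stomatitis virus, with an NIAID reference mouse interferon standard. MED was the lowest dose giving ≥32 units/ml. Top doses were 400 mg/kg po and 300 mg/kg ip.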

[7] = tested on: Mus musculus; assay: Induction of interferon level >= 32 units/mL in ip dosed CD-1 mouse serum after 18 to 20 hrs by vesicular stomatitis virus plaque reduction assay; type: functional; conditions: CD-1, Serum, read-out: MED; how it was run: as §2
[8] = tested on: Mus musculus; assay: Induction of interferon level in CD-1 mouse serum at 17 mg/kg, ip after 18 to 20 hrs by vesicular stomatitis virus plaque reduction assay; type: functional, organism-based; set-up: dose 17 mg/kg; how it was run: as §1
[9] = tested on: Mus musculus; assay: Induction of interferon level in CD-1 mouse serum at 100 mg/kg, po after 18 to 20 hrs by vesicular stomatitis virus plaque reduction assay; type: functional, organism-based; set-up: dose 100 mg/kg; how it was run: as §1
[10] = tested on: Mus musculus; assay: Induction of interferon level in CD-1 mouse serum at 9 mg/kg, ip after 18 to 20 hrs by vesicular stomatitis virus plaque reduction assay; type: functional, organism-based; set-up: dose 9 mg/kg; how it was run: as §1
[11] = tested on: Mus musculus; assay: Acute toxicity in CD-1 mouse at 1600 mg/kg, po; type: organism-based; set-up: dose 1600 mg/kg, route oral; conditions: in vivo
[12] = tested on: Mus musculus; assay: Acute toxicity in CD-1 mouse at 250 mg/kg, ip; type: organism-based; set-up: dose 250 mg/kg, route intraperitoneal; conditions: in vivo
[13] = tested on: Mus musculus; assay: Induction of interferon level in CD-1 mouse serum at 300 mg/kg, ip after 18 to 20 hrs by vesicular stomatitis virus plaque reduction assay; type: functional, organism-based; set-up: dose 300 mg/kg; how it was run: as §1
[14] = tested on: Mus musculus; assay: Toxicity in CD-1 mouse at 400 mg/kg, po; type: organism-based; set-up: dose 400 mg/kg, route oral; conditions: in vivo
[15] = species: Mus musculus; assay: Acute toxicity in CD-1 mouse; type: organism-based; conditions: in vivo

SMILES: Cc1nn(C)c2nc3ccccc3c(SCCCN(C)C)c12.Cl
- Activity [1]: inactive
- Activity [2]: inactive
- Activity [3]: Toxic

SMILES: Cc1nn(C)c2nc3ccccc3c(NCCc3ccccn3)c12.Cl
- Activity [1]: inactive
- Activity [3]: Toxic

SMILES: CCC1CCC(C)N(CCCNc2c3ccccc3nc3c2c(C)nn3C)C1.Cl (centres undefined)
- Activity [4]: inactive
- Activity [3]: Toxic

SMILES: Cc1cccc2nc3c(c(C)nn3C)c(NCCCN(C)C)c12.Cl
- Activity [5]: inactive
- Activity [4]: inactive
- Activity [3]: Toxic

SMILES: Cc1nn(C)c2nc3cc(C(F)(F)F)ccc3c(NCCCN(C)C)c12.Cl
- Activity [4]: inactive
- Activity [3]: Toxic

SMILES: COc1ccc2nc3c(c(C)nn3C)c(NCCCN(C)C)c2c1.Cl
- minimal effective dose [6]: 200 mg/kg
- Activity [4]: inactive
- Activity [3]: Toxic

SMILES: CCc1nn(C)c2nc3ccccc3c(NCCCN(C)C)c12.Cl
- minimal effective dose [6]: 200 mg/kg
- Activity [4]: inactive
- Activity [3]: Toxic

SMILES: COC(=O)Cn1nc(C)c2c(NCCCN(C)C)c3ccccc3nc21.Cl
- Activity [4]: inactive
- Activity [3]: Toxic

SMILES: Cc1nn(C)c2nc3ccccc3c(NCCCN3CCOCC3)c12.Cl
- minimal effective dose [7]: 300 mg/kg
- Activity [5]: inactive

SMILES: Cc1nn(C)c2nc3ccccc3c(NCc3cccnc3)c12.Cl
- Activity [4]: inactive
- Activity [3]: Toxic

SMILES: CN(C)CCCNc1c2ccccc2nc2ccccc12.Cl
- minimal effective dose [7]: ≥ 300 mg/kg
- Activity [5]: inactive

SMILES: Cc1nn(C)c2nc3ccc(Cl)cc3c(NCCCN(C)C)c12.Cl
- Activity [4]: inactive
- Activity [3]: Toxic

SMILES: Cc1nn(CC(F)(F)F)c2nc3ccccc3c(NCCCN(C)C)c12.Cl
- Activity [4]: inactive
- Activity [3]: Toxic

SMILES: Cc1nn(C)c2nc3ccc(I)cc3c(NCCCN(C)C)c12.Cl
- minimal effective dose [6]: ≥ 400 mg/kg
- Activity [4]: inactive
- Activity [3]: Toxic

SMILES: Cc1nn(CCCN(C)C)c2nc3ccccc3c(Cl)c12.Cl
- Activity [8]: inactive
- Activity [3]: Toxic

SMILES: CCc1ccc2c(NCCCN(C)C)c3c(C)nn(C)c3nc2c1.Cl
- minimal effective dose [6]: 200 mg/kg
- Activity [4]: inactive
- Activity [3]: Toxic

SMILES: Cc1nn(CCCN(C)C)c2nc3ccccc3c(NCCCN(C)C)c12.Cl
- Activity [5]: inactive
- Activity [4]: inactive
- Activity [3]: Toxic

SMILES: Cc1nn(C)c2nc3ccccc3c(NCCC3CCCN3C)c12.Cl (centres undefined)
- Activity [4]: inactive
- Activity [3]: Toxic

SMILES: Cc1nn(CCCN(C)C)c2nc3ccccc3cc12.Cl
- Activity [4]: inactive
- Activity [3]: Toxic

SMILES: Cc1nn(C)c2nc3ccccc3c(NCCCN3CCCC3=O)c12.Cl
- Activity [4]: inactive
- Activity [3]: Toxic

SMILES: Cc1nn(C)c2nc3ccccc3c(NCCCNC34CC5CC(CC(C5)C3)C4)c12.Cl
- Activity [9]: inactive
- Activity [3]: Toxic

SMILES: CCOC(=O)c1cnc2c(c(C)nn2C)c1NCCCN(C)C
- Activity [9]: inactive

SMILES: Cc1cccc2c(NCCCN(C)C)c3c(C)nn(C)c3nc12.Cl
- Activity [4]: inactive
- Activity [3]: Toxic

SMILES: Cc1nn(Cc2ccccc2)c2nc3ccccc3c(NCCCN(C)C)c12.Cl
- Activity [4]: inactive
- Activity [3]: Toxic

SMILES: Cc1nn(C)c2nc3ccccc3c(NCCc3ccncc3)c12.Cl
- Activity [8]: inactive
- Activity [10]: inactive
- Activity [3]: Toxic

SMILES: Cc1nn(CCNCCCN(C)C)c2nc3ccccc3c(NCCCN(C)C)c12.Cl
- Activity [10]: inactive
- Activity [3]: Toxic

SMILES: Cc1nn(C)c2nc3ccccc3c(NCCN3CCCC3)c12.Cl
- Activity [4]: inactive
- Activity [3]: Toxic

SMILES: Cc1nn(C(C)C)c2nc3ccccc3c(NCCCN(C)C)c12.Cl
- Activity [1]: inactive
- Activity [3]: Toxic

SMILES: Cc1nn(C)c2nc3ccccc3c(NCCCN(C)C)c12.Cl
- minimal effective dose [7]: 100 mg/kg
- minimal effective dose [6]: 200 mg/kg
- Activity [11]: Toxic
- Activity [12]: Toxic

SMILES: Cc1nn(C)c2nc3c(c(NCCCN(C)C)c12)CCCC3
- Activity [5]: inactive
- Activity [4]: inactive

SMILES: CCn1nc(C)c2c(NCCCN(C)C)c3ccccc3nc21.Cl
- Activity [13]: inactive
- Activity [5]: inactive
- Activity [4]: inactive
- Activity [3]: Toxic

SMILES: CCc1ccc2nc3c(c(C)nn3C)c(NCCCN(C)C)c2c1.Cl
- minimal effective dose [6]: 200 mg/kg
- Activity [4]: inactive
- Activity [3]: Toxic

SMILES: CCc1n[nH]c2nc3ccccc3c(NCCCN(C)C)c12.Cl
- Activity [4]: inactive
- Activity [3]: Toxic

SMILES: Cc1nn(C)c2nc3ccccc3c(OCCCN(C)C)c12.Cl
- Activity [1]: inactive
- Activity [3]: Toxic

SMILES: COc1ccc(Cl)c2c(NCCCN(C)C)c3c(C)nn(C)c3nc12.Cl
- Activity [9]: inactive
- Activity [14]: Toxic

SMILES: Cc1nn(C)c2nc3ccccc3c(NC3CC3)c12.Cl
- Activity [9]: inactive
- Activity [3]: Toxic

SMILES: COc1cc2nc3c(c(C)nn3C)c(NCCCN(C)C)c2c(OC)c1OC.Cl
- Activity [2]: inactive
- Activity [14]: Toxic

SMILES: Cc1nn(C)c2nc3ccc([N+](=O)[O-])cc3c(NCCCN(C)C)c12.Cl
- Activity [4]: inactive
- Activity [3]: Toxic

SMILES: Cc1nn(C)c2nc3ccccc3c(NCCCN3CCCCC3)c12.Cl
- minimal effective dose [6]: 200 mg/kg
- Activity [4]: inactive
- Activity [3]: Toxic

SMILES: Cc1nn(C)c2nc3ccccc3c(N3CCC(CCN(C)C)CC3)c12.Cl
- Activity [1]: inactive
- Activity [3]: Toxic

SMILES: CCCCN(CCCC)CCCNc1c2ccccc2nc2c1c(C)nn2C.Cl
- Activity [4]: inactive
- Activity [3]: Toxic

SMILES: Cc1ccc2c(NCCCN(C)C)c3c(C)nn(C)c3nc2c1.Cl
- minimal effective dose [7]: 50 mg/kg
- minimal effective dose [6]: 50 mg/kg
- Activity [5]: inactive
- Activity [15]: Toxic
